Source: ChEMBL document CHEMBL1133628, “Nonnucleoside human cytomegalovirus inhibitors: synthesis and antiviral evaluation of (chlorophenylmethyl)benzothiadiazine dioxide derivatives” (J Med Chem, 2000)

System: HEL
Test: Inhibition of cell growth in HEL cells.
Assay type: functional
Conditions: Homo sapiens
Procedure, shortened: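 HEL fibroblasts seeded at 5×10^3 cells/well and left to proliferate 24 h, then given compound dilutions in duplicate. Incubated 3 days at 37 °C, 5% CO2; cells counted with a Coulter counter. CC50 is the concentration reducing cell growth by 50%.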

`O=C1c2ccccc2N(Cc2ccccc2Cl)S(=O)(=O)N1COCc1ccccc1` and `O=C1c2ccccc2N(Cc2ccccc2)S(=O)(=O)N1Cc1ccccc1` cannot be ordered by CC50: greater than 50 µM for the first, greater than 200 µM for the second.

Compared with `O=C1c2ccccc2N(Cc2ccc(Cl)cc2)S(=O)(=O)N1Cc1ccc(Cl)cc1`, `O=C1c2ccccc2N(Cc2ccccc2)S(=O)(=O)N1Cc1ccc(Cl)cc1` is lower in CC50: greater than 200 µM for the first, 121 µM for the second.

In the case of `O=C(OCOCN1c2ccccc2C(=O)N(Cc2ccccc2)S1(=O)=O)c1ccccc1`, the CC50 is reported as 37 µM.

System: Human immunodeficiency virus 2
Test: In vitro inhibition of HIV-2(ROD) cytopathicity in CEM cells.
Assay type: functional, organism-based
Conditions: Human immunodeficiency virus 2, CCRF-CEM
Procedure, shortened: (§1)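 CEM cells at 4×10^5 cells/mL infected with HIV-1 IIIB or HIV-2 ROD (stocks from MT-4 supernatants) at ~100 CCID50/mL, then immediately mixed with compound dilutions. Giant cell formation scored microscopically after 4 days; EC50 is the concentration inhibiting it by 50%. Triplicate assays.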

`O=C1c2ccccc2N(Cc2ccccc2Cl)S(=O)(=O)N1COCc1ccccc1` and `O=C1c2ccccc2N(Cc2ccccc2)S(=O)(=O)N1Cc1ccccc1` cannot be ordered by EC50: greater than 10 µM for the first, no less than 50 µM for the second.

Compared with `O=C1c2ccccc2N(Cc2ccc(Cl)cc2)S(=O)(=O)N1Cc1ccc(Cl)cc1`, `O=C1c2ccccc2N(Cc2ccccc2)S(=O)(=O)N1Cc1ccc(Cl)cc1` is higher in EC50: 7.5 µM for the first, greater than 10 µM for the second.

`O=C(OCOCN1c2ccccc2C(=O)N(Cc2ccccc2)S1(=O)=O)c1ccccc1` gave an EC50 greater than 40 µM.

System: Human alphaherpesvirus 3
Test: In vitro inhibition of Thymidine Kinase deficient Varicella Zoster Virus (YS/R) plaque formation.
Assay type: functional, organism-based
Conditions: not given
Procedure, shortened: (§2)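 Confluent HEL fibroblasts infected with VZV at 20 PFU; after a 2-h adsorption, residual virus removed and cells incubated in MEM with 2% FCS containing serial 5-fold compound dilutions, in duplicate. Fixed with ethanol after 5 days at 37 °C, 5% CO2, then Giemsa-stained; plaques counted microscopically. IC50 read graphically from plaque number (% of control); mean of two independent experiments.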

`O=C1c2ccccc2N(Cc2ccccc2Cl)S(=O)(=O)N1COCc1ccccc1` and `O=C1c2ccccc2N(Cc2ccccc2)S(=O)(=O)N1Cc1ccccc1` are within 1.5-fold of each other in IC50: 8 µM for the first, 6 µM for the second.

`O=C1c2ccccc2N(Cc2ccc(Cl)cc2)S(=O)(=O)N1Cc1ccc(Cl)cc1` and `O=C1c2ccccc2N(Cc2ccccc2)S(=O)(=O)N1Cc1ccc(Cl)cc1` are within 1.5-fold of each other in IC50: 2.4 µM for the first, 2.6 µM for the second.

With `O=C(OCOCN1c2ccccc2C(=O)N(Cc2ccccc2)S1(=O)=O)c1ccccc1` the IC50 was 26 µM.

System: Human alphaherpesvirus 3
Test: In vitro inhibition of Thymidine Kinase-Varicella Zoster Virus(YS) plaque formation.
Assay type: functional, organism-based
Conditions: not given
Procedure, shortened: as §2

First: O=C1c2ccccc2N(Cc2ccccc2Cl)S(=O)(=O)N1COCc1ccccc1
Second: O=C1c2ccccc2N(Cc2ccccc2)S(=O)(=O)N1Cc1ccccc1
The IC50 of the first is higher: greater than 50 µM for the first, 36 µM for the second.

Going from `O=C1c2ccccc2N(Cc2ccc(Cl)cc2)S(=O)(=O)N1Cc1ccc(Cl)cc1` to `O=C1c2ccccc2N(Cc2ccccc2)S(=O)(=O)N1Cc1ccc(Cl)cc1`, the IC50 rises from 3.8 µM to 8.2 µM (2.2-fold). The first is the more potent here.

`O=C(OCOCN1c2ccccc2C(=O)N(Cc2ccccc2)S1(=O)=O)c1ccccc1` gave an IC50 greater than 44 µM.

System: HEL
Test: In vitro alteration in cell morphology in HEL cells.
Assay type: functional
Conditions: Homo sapiens
Procedure, shortened: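 Normal HEL cells exposed to compounds and examined microscopically; minimum cytotoxic concentration is the lowest giving a detectable change in cell morphology. Duplicate assays.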

`O=C1c2ccccc2N(Cc2ccccc2Cl)S(=O)(=O)N1COCc1ccccc1` and `O=C1c2ccccc2N(Cc2ccccc2)S(=O)(=O)N1Cc1ccccc1` cannot be ordered by MCC: 200 µM for the first, greater than 50 µM for the second.

Compared with `O=C1c2ccccc2N(Cc2ccc(Cl)cc2)S(=O)(=O)N1Cc1ccc(Cl)cc1`, `O=C1c2ccccc2N(Cc2ccccc2)S(=O)(=O)N1Cc1ccc(Cl)cc1` is lower in MCC: greater than 50 µM for the first, 20 µM for the second.

Work on `O=C(OCOCN1c2ccccc2C(=O)N(Cc2ccccc2)S1(=O)=O)c1ccccc1` yielded an MCC of 110 µM.

System: CCRF-CEM
Test: In vitro inhibition of CEM cell proliferation.
Assay type: functional
Conditions: Homo sapiens
Procedure, shortened: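 CEM cell proliferation measured alongside the HIV assays; CC50 is the concentration reducing CEM cell proliferation by 50%.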

Compared with `O=C1c2ccccc2N(Cc2ccccc2Cl)S(=O)(=O)N1COCc1ccccc1`, `O=C1c2ccccc2N(Cc2ccccc2)S(=O)(=O)N1Cc1ccccc1` is 4.9-fold higher in CC50: 22.2 µM for the first, 108 µM for the second.

`O=C1c2ccccc2N(Cc2ccc(Cl)cc2)S(=O)(=O)N1Cc1ccc(Cl)cc1` and `O=C1c2ccccc2N(Cc2ccccc2)S(=O)(=O)N1Cc1ccc(Cl)cc1` are within 1.5-fold of each other in CC50: 35.8 µM for the first, 27.8 µM for the second.

Work on `O=C(OCOCN1c2ccccc2C(=O)N(Cc2ccccc2)S1(=O)=O)c1ccccc1` yielded a CC50 of 100 µM.

System: Human alphaherpesvirus 3
Test: In vitro inhibition of Thymidine Kinase deficient Varicella Zoster Virus (07/1) plaque formation.
Assay type: functional, organism-based
Conditions: not given
Procedure, shortened: as §2

Going from `O=C1c2ccccc2N(Cc2ccccc2Cl)S(=O)(=O)N1COCc1ccccc1` to `O=C1c2ccccc2N(Cc2ccccc2)S(=O)(=O)N1Cc1ccccc1`, the IC50 falls from greater than 50 µM to 23 µM. The second is the more potent here.

`O=C1c2ccccc2N(Cc2ccc(Cl)cc2)S(=O)(=O)N1Cc1ccc(Cl)cc1` and `O=C1c2ccccc2N(Cc2ccccc2)S(=O)(=O)N1Cc1ccc(Cl)cc1` are within 1.5-fold of each other in IC50: 11 µM for the first, 10 µM for the second.

In the case of `O=C(OCOCN1c2ccccc2C(=O)N(Cc2ccccc2)S1(=O)=O)c1ccccc1`, the IC50 is reported as greater than 44 µM.

System: Human betaherpesvirus 5
Test: In vitro inhibition of HCMV (Davis) plaque formation.
Assay type: functional, organism-based
Conditions: not given
Procedure, shortened: (§3)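 Confluent HEL fibroblasts infected with HCMV at 100 PFU of cell-free virus; after a 2-h adsorption, residual virus removed and cells incubated in MEM with 2% FCS containing serial 5-fold compound dilutions, in duplicate. Fixed with ethanol after 7 days at 37 °C, 5% CO2, then Giemsa-stained; cytopathic effect scored microscopically. IC50 read graphically from % cytopathicity; mean of two experiments.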

`O=C1c2ccccc2N(Cc2ccccc2Cl)S(=O)(=O)N1COCc1ccccc1` and `O=C1c2ccccc2N(Cc2ccccc2)S(=O)(=O)N1Cc1ccccc1` are the same in IC50: 10 µM for the first, 10 µM for the second.

`O=C1c2ccccc2N(Cc2ccc(Cl)cc2)S(=O)(=O)N1Cc1ccc(Cl)cc1` and `O=C1c2ccccc2N(Cc2ccccc2)S(=O)(=O)N1Cc1ccc(Cl)cc1` are within 1.5-fold of each other in IC50: 3.2 µM for the first, 3.5 µM for the second.

For `O=C(OCOCN1c2ccccc2C(=O)N(Cc2ccccc2)S1(=O)=O)c1ccccc1`, the IC50 was greater than 44 µM.

System: Human alphaherpesvirus 3
Test: In vitro inhibition of Thymidine Kinase-Varicella-Zoster Virus(OKA) plaque formation.
Assay type: functional, organism-based
Conditions: Human alphaherpesvirus 3, oka
Procedure, shortened: as §2

First: O=C1c2ccccc2N(Cc2ccccc2Cl)S(=O)(=O)N1COCc1ccccc1
Second: O=C1c2ccccc2N(Cc2ccccc2)S(=O)(=O)N1Cc1ccccc1
The IC50 of the first is higher: greater than 50 µM for the first, 7.4 µM for the second.

`O=C1c2ccccc2N(Cc2ccc(Cl)cc2)S(=O)(=O)N1Cc1ccc(Cl)cc1` and `O=C1c2ccccc2N(Cc2ccccc2)S(=O)(=O)N1Cc1ccc(Cl)cc1` are within 1.5-fold of each other in IC50: 3.6 µM for the first, 2.6 µM for the second.

Work on `O=C(OCOCN1c2ccccc2C(=O)N(Cc2ccccc2)S1(=O)=O)c1ccccc1` yielded an IC50 greater than 44 µM.

System: Human betaherpesvirus 5
Test: In vitro inhibition of HCMV (AD-169) plaque formation.
Assay type: functional, organism-based
Conditions: not given
Procedure, shortened: as §3

`O=C1c2ccccc2N(Cc2ccccc2Cl)S(=O)(=O)N1COCc1ccccc1` and `O=C1c2ccccc2N(Cc2ccccc2)S(=O)(=O)N1Cc1ccccc1` are the same in IC50: 10 µM for the first, 10 µM for the second.

`O=C1c2ccccc2N(Cc2ccc(Cl)cc2)S(=O)(=O)N1Cc1ccc(Cl)cc1` and `O=C1c2ccccc2N(Cc2ccccc2)S(=O)(=O)N1Cc1ccc(Cl)cc1` are within 1.5-fold of each other in IC50: 3.2 µM for the first, 3 µM for the second.

With `O=C(OCOCN1c2ccccc2C(=O)N(Cc2ccccc2)S1(=O)=O)c1ccccc1` the IC50 was 29 µM.

System: Human immunodeficiency virus 1
Test: In vitro inhibition of HIV-1(IIIB) cytopathicity in CEM cells.
Assay type: functional, organism-based
Conditions: Human immunodeficiency virus 1, CCRF-CEM
Procedure, shortened: as §1

`O=C1c2ccccc2N(Cc2ccccc2Cl)S(=O)(=O)N1COCc1ccccc1` and `O=C1c2ccccc2N(Cc2ccccc2)S(=O)(=O)N1Cc1ccccc1` cannot be ordered by EC50: greater than 10 µM for the first, 25 µM for the second.

Going from `O=C1c2ccccc2N(Cc2ccc(Cl)cc2)S(=O)(=O)N1Cc1ccc(Cl)cc1` to `O=C1c2ccccc2N(Cc2ccccc2)S(=O)(=O)N1Cc1ccc(Cl)cc1`, the EC50 falls from greater than 10 µM to 5 µM. The second is the more potent here.

`O=C(OCOCN1c2ccccc2C(=O)N(Cc2ccccc2)S1(=O)=O)c1ccccc1` gave an EC50 greater than 40 µM.
